A short description of experiment [1]: inhibitors of TNFa-induced NFkB p65 translocation, primary screen, imaging, HUVEC, MLSMR starter and 10KST1 sets (AID 438;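 active means inhibition above 20% together with a positive visual image hit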;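 further: compound added about 3h40 before a 20 min TNFalpha stimulation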;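 on inhibition: signal is the nuclear over cytoplasmic p65 intensity ratio per well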). Particulars: HUVEC TNFa-induced p65 nuclear translocation; cell count: measured here: nuclei count (cytotoxicity indicator), at 2.08 µM; inhibition: at 2 µM, stronger effect = higher value, 0% TNFa-plus-vehicle, 100% no-TNFa wells.
Experiment [2] is described as follows: endothelial E-selectin expression blockers – imaging, HUVEC, immunofluorescence, MLSMR starter and 10KST1 sets, primary screen (AID 487;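 active means visually confirmed hit in the image check and inhibition above 20%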;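 on inhibition: signal is fraction of cell area covered by stained E-selectin grains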;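 on nuclei count: 100% = median nuclei count of all wells on the same plate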). Particulars: HUVEC TNFalpha-induced E-selectin immunofluorescence imaging, at 2 µM; inhibition: stronger effect = higher value; nuclei count: measured here: cell number, toxicity.
Experiment [3] can be described thus: Primary imaging screen for DUSP6 inhibitors that restore phospho-Erk in transfected HeLa cells, chemical complementation (AID 609;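 active means compounds giving at least 50% inhibition in the cell-based MKP-3 phosphatase rescue imaging test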;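 on inhibition: phospho-Erk level distribution per well compared with pooled transfected vehicle control wells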). Particulars: HeLa MKP-3 transfected, phospho-Erk imaging KS statistic, at 10 µM, cells stimulated with TPA for 15 min.
In experiment [4] the target is Dual specificity protein phosphatase 6 (Homo sapiens) (UniProt Q16828). The description is as above. The settings on record: HeLa MKP-3 transfected, phospho-Erk imaging KS statistic; at 10 µM; stronger effect = higher value; cells stimulated with TPA for 15 min.
Sequence of Dual specificity protein phosphatase 6 (Homo sapiens) (Q16828 whole entry, looked up): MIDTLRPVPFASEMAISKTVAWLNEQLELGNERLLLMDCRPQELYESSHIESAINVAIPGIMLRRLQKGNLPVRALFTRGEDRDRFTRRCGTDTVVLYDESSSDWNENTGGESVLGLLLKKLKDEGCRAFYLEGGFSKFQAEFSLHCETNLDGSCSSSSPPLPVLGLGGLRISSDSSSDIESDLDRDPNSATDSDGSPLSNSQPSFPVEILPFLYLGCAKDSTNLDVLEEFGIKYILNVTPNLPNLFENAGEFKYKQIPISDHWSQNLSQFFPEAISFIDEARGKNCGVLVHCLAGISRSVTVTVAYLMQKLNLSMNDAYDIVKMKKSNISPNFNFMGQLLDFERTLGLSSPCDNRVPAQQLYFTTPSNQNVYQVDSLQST
For experiment [5], the target named is Voltage-gated potassium channel subunit beta-2 (Rattus norvegicus) (UniProt P62483). Nature of the experiment: inhibitors of rat Kvbeta2 reductase activity – biochemical, NADPH fluorescence, primary screen (AID 622;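 active means fluorescence slope higher than the sample average by over 3 SD, cut at about -0.22 in these data, passing the limit was not always enough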;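 further: slope of raw intensity against log time taken from 70 to 1610 s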). Particulars: recombinant KvBeta, 4-cyanobenzaldehyde reduction, at 10 µM, stronger effect = higher value.
Sequence of Voltage-gated potassium channel subunit beta-2 (Rattus norvegicus) (P62483 whole entry, looked up): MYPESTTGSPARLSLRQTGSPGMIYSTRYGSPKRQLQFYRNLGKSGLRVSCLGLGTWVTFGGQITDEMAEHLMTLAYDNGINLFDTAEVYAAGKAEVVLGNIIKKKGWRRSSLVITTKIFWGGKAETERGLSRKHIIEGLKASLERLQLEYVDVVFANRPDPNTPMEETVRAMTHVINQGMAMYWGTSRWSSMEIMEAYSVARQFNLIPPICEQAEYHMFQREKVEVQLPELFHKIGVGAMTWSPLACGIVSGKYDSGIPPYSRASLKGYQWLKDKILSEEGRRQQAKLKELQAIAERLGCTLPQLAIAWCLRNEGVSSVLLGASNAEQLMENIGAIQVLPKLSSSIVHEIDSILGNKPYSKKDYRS
Experiment [6] has the same target. Nature of the experiment: enhancers of rat Kvbeta2 NADPH turnover – biochemical, NADPH fluorescence, primary screen (AID 623).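 Further: fluorescence intensity change per second fitted from 20 to 320 s.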 The settings on record: Recombinant KvBeta, NADPH fluorescence decrease slope, 10 min; at 10 µM; stronger effect = lower value.
In experiment [7] the target is Muscarinic acetylcholine receptor M4 (Homo sapiens) (UniProt P08173). Nature of the experiment: M4-linked GIRK flux change, two-sided – cell-based, HEK293 M4/GIRK, thallium flux, BTC-AM, M4 allosteric agonist project, primary screen (AID 625;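 active means fluorescence slope after compound addition differing from the mean of all tested samples at 99.7% confidence, mostly higher but some lower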;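 further: thallium influx through GIRK channels coupled to M4 in HEK293 cells with BTC-AM dye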). Particulars: at 10 µM, actives lie on both sides. A digest of the protocol:
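assay system = HEK293 cells with M4 receptor and GIRK channels | medium = pH 7.3 thallium assay buffer | doses = 10 µM final, single point | timing = cells overnight at 37 °C, BTC-AM loading 1 h, reads 2 min total | signal = BTC-AM fluorescence, 1 Hz kinetic reads | read-out = post-addition slope, 15–24 s, of baseline-normalized fluorescence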

A short description of experiment [8]: inhibitors of larval lipid processing in zebrafish, primary screen, whole organism, PED6 fluorescence, gall bladder and intestine (AID 686;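 active means a full or partial loss of lipid-probe fluorescence in the fish gall bladder, intestine or both, judged by eye; inactive means no fluorescence loss, or compound toxic to the fish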;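 further: larvae 5 to 7 days old with five fish per well; signal comes from phospholipase A2 cleavage of quenched PED6 carried via bile; overnight exposure to compound and PED6 before scoring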). Particulars: Zebrafish larvae PED6 lipid processing, fluorescence scoring; screened at 20 µM (by protocol). A digest of the protocol: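 Also added: quenched phospholipase substrate PED6, 100 nM final, ingested by larvae; System: zebrafish larvae, 5-7 d; Quantity: 5 larvae per well; Compound: 20 µM single dose; Schedule: overnight compound and PED6 incubation; Read-out: visual per-well fluorescence inhibition score; Measured by: By-eye fluorescence microscopy; Medium: E3.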

Experiment [9] in a line: loss of swimming-algae plug formation – whole organism, Chlamydomonas reinhardtii, WT vs cilia-less mutant, absorbance, 96-well, primary screen (AID 463189;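 active means inhibition at or above 50% relative to wild type and mutant plate controls; inactive means inhibition below 50%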;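 further: 0% = wild type cc124 cells in DMSO and 100% = ciliumless bld1 mutant cells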). The settings on record: Chlamydomonas reinhardtii gravitaxis, OD600 absorbance, 2 days; at 10 µM; stronger effect = higher value.
The mark [10] stands for this setting: measured here: cell density z-score.
Setting [11] is: measured here: nuclear c-Myc green intensity z-score.
The mark [12] stands for this setting: measured here: nuclear pErk red intensity z-score, stronger effect = higher value.

Calls of active or inactive are those of the source.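 How the source made its calls, unless noted: active means NADPH fluorescence slope more negative than the mean of all samples by about 3 SD, 99.7% confidence; inactive means the rest.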

Sequence of Muscarinic acetylcholine receptor M4 (Homo sapiens) (P08173 whole entry, looked up): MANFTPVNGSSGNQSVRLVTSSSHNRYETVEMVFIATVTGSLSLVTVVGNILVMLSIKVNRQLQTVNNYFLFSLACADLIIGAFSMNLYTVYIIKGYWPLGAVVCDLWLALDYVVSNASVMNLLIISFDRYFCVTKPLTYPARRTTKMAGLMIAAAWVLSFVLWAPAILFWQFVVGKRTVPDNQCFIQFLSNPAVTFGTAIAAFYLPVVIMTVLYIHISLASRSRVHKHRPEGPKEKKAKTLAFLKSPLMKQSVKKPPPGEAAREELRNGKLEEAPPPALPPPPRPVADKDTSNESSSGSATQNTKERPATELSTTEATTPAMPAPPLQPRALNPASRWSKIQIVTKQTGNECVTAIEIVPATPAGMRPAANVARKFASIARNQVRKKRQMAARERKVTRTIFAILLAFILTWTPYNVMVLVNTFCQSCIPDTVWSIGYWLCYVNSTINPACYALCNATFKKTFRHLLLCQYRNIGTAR

Usually inhibition stands for the change of the read-out against control, counted positive when it falls. Turning to `CCOCCn1c(SC)nc2c1c(=O)[nH]c(=O)n2C`, the cell count in [1] is 498. Also, the inhibition in experiment [1] is 6.3% (inactive); in [2], -6% (inactive); in experiment [4], 12.8% (inactive); in [9] it was 44.4% (inactive). In addition, the nuclei count in experiment [2] worked out at 122%. The results for the z-score in experiment [3] (setting [10]), in [3] (setting [11]) and in [3] (setting [12]) were 1.57, -1.62 and 0.579, respectively. Besides, the fluorescence slope was -0.529 (inactive) in experiment [5] and 0.00609 (inactive) in [7]. Also, the NADPH fluorescence slope in experiment [6] is -3.7e-05 (inactive). Also, the result in experiment [8] was inactive.

For `Fc1ccc2[nH]c3c(N4CCSCC4)ncnc3c2c1`, the cell count in experiment [1] was 664. Moreover, the inhibition in [1] was -4.3% (inactive); in experiment [2] it was 0.7% (inactive); in experiment [4], -3.95% (inactive); in [9], 5.41% (inactive). In experiment [2], the nuclei count was 153%. In addition, the z-score was -0.905 in experiment [3] (setting [10]), 0.444 in experiment [3] (setting [11]) and 1.27 in experiment [3] (setting [12]). The figures for the fluorescence slope in experiment [5] and in [7] were -0.418 (inactive) and 0.00396 (inactive), respectively. For the same compound, in experiment [6], the NADPH fluorescence slope is -2.2e-05 (inactive). Moreover, the outcome in [8] is “inactive; toxic”.

`CCCCc1nc(NCC2CCCO2)c(C#N)c2c1COC(C)(C)C2` (stereo unspecified): the cell count in [1] came to 380. The inhibition in [1] is -5.9% (inactive); in experiment [2], -69.1% (inactive); in [4] it was 31.4% (inactive); in [9] it was -8.27% (inactive). In [2], this compound yielded a nuclei count of 135%. Besides, the z-score in [3] (setting [10]) is -0.8; in experiment [3] (setting [11]), 1.32; in experiment [3] (setting [12]), -1.16. Further, the fluorescence slope in experiment [5] was -0.509 (inactive); in experiment [7], 0.00404 (inactive). Also, the NADPH fluorescence slope in experiment [6] is -7.2e-05 (inactive). In experiment [8], the call was inactive.

With `Cc1cccc(NC(=O)c2c(C)cc(=O)oc2C)n1`, the cell count in experiment [1] stood at 522. The inhibition in experiment [1] is -1.7% (inactive); in [2] it was 26.4% (inactive); in experiment [4] it was 7.93% (inactive); in [9] it was -9.96% (inactive). The same compound had a nuclei count in [2] of 170%. For the same compound, the values for the z-score in [3] (setting [10]), in experiment [3] (setting [11]) and in experiment [3] (setting [12]) were 0.944, 0.403 and -0.669, respectively. Besides, the fluorescence slope in experiment [5] was -0.374 (inactive); in [7], 0.00509 (inactive). Also, the NADPH fluorescence slope in experiment [6] is -3.7e-05 (inactive). Further, the result in experiment [8] was inactive.

In the case of `COC(=O)c1cc(Br)c(=O)n(-c2cc(C)on2)c1`, in experiment [1], the cell count was found to be 650. In addition, the inhibition in [1] is -3.9% (inactive); in [2] it was 23.3% (inactive); in experiment [4] it was -2.91% (inactive); in experiment [9] it was 8.55% (inactive). In experiment [2], this compound came in with a nuclei count of 115%. Besides, the values for the z-score in experiment [3] (setting [10]), in experiment [3] (setting [11]) and in experiment [3] (setting [12]) were -0.164, -1.68 and 0.836, respectively. The fluorescence slope in experiment [5] was -0.438 (inactive); in [7], 0.00456 (inactive). In experiment [6], the NADPH fluorescence slope is -1.4e-05 (inactive). In addition, in experiment [8], the compound was called inactive.

On to `CCc1nc(N2CCOCC2)c(C#N)c2c1CCCC2`, for which the cell count in [1] turned out to be 397. Also, the inhibition is -6.2% (inactive) in [1], -105% (inactive) in experiment [2], 9.42% (inactive) in experiment [4] and 29.5% (inactive) in [9]. The same compound displayed a nuclei count in [2] of 121%. Besides, the z-score in [3] (setting [10]) is 0.0216; in experiment [3] (setting [11]), 0.691; in experiment [3] (setting [12]), -0.389. Moreover, the fluorescence slope in experiment [5] is -0.482 (inactive); in experiment [7] it was 0.00431 (inactive). The NADPH fluorescence slope in [6] was -6.5e-05 (inactive). Besides, the compound was called inactive in experiment [8].

For the compound `O=c1c2ccccc2ncn1Cc1ccco1`, the cell count in [1] is 682. The inhibition in experiment [1] was -8.5% (inactive); in experiment [2], -74.2% (inactive); in [4] it was -15.1% (inactive); in experiment [9] it was 14.3% (inactive). For the same compound, in experiment [2], the nuclei count worked out at 138%. The z-score in experiment [3] (setting [10]) is -0.419; in [3] (setting [11]), -1.56; in [3] (setting [12]), 0.938. Also, the figures for the fluorescence slope in experiment [5] and in experiment [7] were -0.449 (inactive) and 0.00462 (inactive), respectively. For the same compound, the NADPH fluorescence slope in [6] is -3.2e-05 (inactive). Also, in [8], the result was inactive.
